Measurements as given in ChEMBL document CHEMBL3232838, “Synthesis, crystal structure and biological evaluation of some novel 1,2,4-triazolo[3,4-b]-1,3,4-thiadiazoles and 1,2,4-triazolo[3,4-b]-1,3,4-thiadiazines” (Eur J Med Chem, 2014).

Columns and labels:
Acetylcholinesterase = Acetylcholinesterase (Electrophorus electricus, UniProt O42275); experiment: (§1) Inhibition of electric eel acetylcholinesterase using acetylthiocholine iodide as substrate preincubated for 10 mins before substrate addition after 15 mins by Ellman's method
Sequence of Acetylcholinesterase (O42275 whole entry): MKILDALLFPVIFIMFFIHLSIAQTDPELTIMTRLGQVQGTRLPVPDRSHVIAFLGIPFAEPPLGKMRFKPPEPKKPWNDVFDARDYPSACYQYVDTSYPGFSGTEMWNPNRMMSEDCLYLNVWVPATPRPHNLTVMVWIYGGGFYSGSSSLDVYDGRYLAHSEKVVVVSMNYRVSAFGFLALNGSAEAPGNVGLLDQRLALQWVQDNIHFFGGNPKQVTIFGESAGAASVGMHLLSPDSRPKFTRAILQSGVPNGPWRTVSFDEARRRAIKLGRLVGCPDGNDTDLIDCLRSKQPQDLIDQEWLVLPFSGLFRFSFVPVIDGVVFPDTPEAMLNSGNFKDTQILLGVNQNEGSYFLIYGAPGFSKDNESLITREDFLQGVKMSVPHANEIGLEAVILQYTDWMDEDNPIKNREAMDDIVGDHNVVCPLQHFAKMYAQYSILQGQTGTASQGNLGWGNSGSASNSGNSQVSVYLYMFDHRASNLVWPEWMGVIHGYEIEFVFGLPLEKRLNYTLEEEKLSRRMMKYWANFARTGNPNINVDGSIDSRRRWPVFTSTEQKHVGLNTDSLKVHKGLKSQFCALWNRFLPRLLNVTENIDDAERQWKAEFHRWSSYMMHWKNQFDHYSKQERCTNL

Cholinesterase = Cholinesterase (Homo sapiens, UniProt P06276); experiment: Inhibition of human BChE using butyrylthiocholine iodide as substrate preincubated for 10 mins before substrate addition after 15 mins by Ellman's method
Sequence of Cholinesterase (P06276 whole entry): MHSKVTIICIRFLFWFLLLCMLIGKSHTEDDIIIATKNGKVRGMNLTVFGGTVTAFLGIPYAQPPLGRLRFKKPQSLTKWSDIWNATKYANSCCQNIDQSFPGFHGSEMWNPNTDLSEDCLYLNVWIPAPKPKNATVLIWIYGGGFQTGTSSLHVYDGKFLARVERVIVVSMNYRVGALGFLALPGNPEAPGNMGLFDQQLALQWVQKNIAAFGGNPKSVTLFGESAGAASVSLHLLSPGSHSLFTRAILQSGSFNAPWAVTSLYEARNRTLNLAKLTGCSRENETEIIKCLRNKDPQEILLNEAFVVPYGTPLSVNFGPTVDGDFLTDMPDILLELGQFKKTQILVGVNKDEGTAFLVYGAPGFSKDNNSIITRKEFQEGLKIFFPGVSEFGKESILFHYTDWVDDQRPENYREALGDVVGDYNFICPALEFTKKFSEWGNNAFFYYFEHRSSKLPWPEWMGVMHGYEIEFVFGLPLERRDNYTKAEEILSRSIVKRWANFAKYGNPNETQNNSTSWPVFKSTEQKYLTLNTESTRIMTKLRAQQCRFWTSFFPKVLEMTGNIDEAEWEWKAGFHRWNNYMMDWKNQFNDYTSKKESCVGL
In short: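 Ellman assay in 50 mM Tris-HCl, 0.1 M NaCl, 0.02 M MgCl2, pH 8.0, with DMSO at 1% final. hBChE (3.4 U/mg) is preincubated with compound for 10 min at 25 °C. Blanks lack enzyme or substrate. IC50 from linear regression.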

[1] = molecular target: Intestinal-type alkaline phosphatase (Bos taurus) (UniProt P19111); experiment: (§2) Inhibition of calf intestinal alkaline phosphatase using p-nitrophenyl phosphate as substrate preincubated for 10 mins before substrate addition after 30 mins; design: concentration or dose not given beside the values
Sequence of Intestinal-type alkaline phosphatase (Bos taurus) (P19111 20-506 limits assumed): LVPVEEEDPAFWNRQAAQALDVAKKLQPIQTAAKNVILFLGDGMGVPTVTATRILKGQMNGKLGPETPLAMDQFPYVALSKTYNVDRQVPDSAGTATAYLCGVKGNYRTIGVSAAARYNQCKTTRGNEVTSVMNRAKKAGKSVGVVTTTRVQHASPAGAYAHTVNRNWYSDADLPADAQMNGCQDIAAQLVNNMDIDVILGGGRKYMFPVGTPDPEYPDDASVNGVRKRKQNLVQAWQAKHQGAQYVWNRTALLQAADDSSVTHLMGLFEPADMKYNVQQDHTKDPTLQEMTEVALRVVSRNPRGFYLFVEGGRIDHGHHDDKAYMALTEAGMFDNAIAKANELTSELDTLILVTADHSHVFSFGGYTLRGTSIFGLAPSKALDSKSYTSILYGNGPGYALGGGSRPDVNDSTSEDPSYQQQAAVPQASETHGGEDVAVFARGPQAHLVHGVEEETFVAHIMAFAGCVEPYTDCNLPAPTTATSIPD

[2] = Anticancer activity against Syrian golden hamster BHK21 cells at 100 uM after 48 hrs by SRB assay; format: functional; conditions: Mesocricetus auratus, BHK-21, 48 h; read-out: GI
In short: (§3)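 RPMI-1640 culture with 10% heat-inactivated FBS, 2 mM glutamine, 1 mM pyruvate and penicillin/streptomycin at 37 °C, 5% CO2. Cells per 96-well well: H157 10⁴, BHK-21 5×10⁴. After 24 h, monolayers were exposed to 100, 10, 1 or 0.1 µM compound for 48 h, with vincristine as standard. Cells were fixed in cold 50% TCA (4 °C, 1 h) and stained with 0.4% SRB in 1% acetic acid (30 min). Dye was dissolved in 10 mM Tris and read at A490 minus A630. Read-out was percent inhibition.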

[3] = Anticancer activity against Syrian golden hamster BHK21 cells at 10 uM after 48 hrs by SRB assay; format: functional; conditions: Mesocricetus auratus, BHK-21, 48 h; read-out: GI; in short: as §3
[4] = Anticancer activity against Syrian golden hamster BHK21 cells at 1 uM after 48 hrs by SRB assay; format: functional; conditions: Mesocricetus auratus, BHK-21, 48 h; read-out: GI; in short: as §3
[5] = Anticancer activity against Syrian golden hamster BHK21 cells at 0.1 uM after 48 hrs by SRB assay; format: functional; conditions: Mesocricetus auratus, BHK-21, 48 h; read-out: GI; in short: as §3
NCI-H157 [6] = experiment: Anticancer activity against human NCI-H157 cells at 100 uM after 48 hrs by SRB assay; format: functional; conditions: NCI-H157, 48 h, read-out: GI; in short: as §3
NCI-H157 [7] = experiment: Anticancer activity against human NCI-H157 cells at 10 uM after 48 hrs by SRB assay; format: functional; conditions: NCI-H157, 48 h, read-out: GI; in short: as §3
NCI-H157 [8] = experiment: Anticancer activity against human NCI-H157 cells at 1 uM after 48 hrs by SRB assay; format: functional; conditions: NCI-H157, 48 h, read-out: GI; in short: as §3
NCI-H157 [9] = experiment: Anticancer activity against human NCI-H157 cells at 0.1 uM after 48 hrs by SRB assay; format: functional; conditions: NCI-H157, 48 h, read-out: GI; in short: as §3
Leishmania major [10] = experiment: Antileishmanial activity against promastigote form of Leishmania major at 100 uM after 72 hrs by MTT assay; format: functional
In short: (§4)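 Log-phase promastigotes grown at 25 °C in phenol-red-free D-MEM/F-12 with 10% heat-inactivated FBS, washed in PBS, seeded at 2.5×10⁶/mL (100 µL/well). Compounds in triplicate wells, 72 h at 25 °C; amphotericin B standard. MTT (5 mg/mL stock) 3 h, stopped with 50% isopropanol/10% SDS, OD570 minus 690. Percent inhibition vs control; mean ± SEM of three independent experiments.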

Leishmania major [11] = experiment: Antileishmanial activity against promastigote form of Leishmania major at 10 uM after 72 hrs by MTT assay; format: functional; in short: as §4
Leishmania major [12] = experiment: Antileishmanial activity against promastigote form of Leishmania major at 1 uM after 72 hrs by MTT assay; format: functional; in short: as §4
Leishmania major [13] = experiment: Antileishmanial activity against promastigote form of Leishmania major at 0.1 uM after 72 hrs by MTT assay; format: functional; in short: as §4
[14] = molecular target: Acetylcholinesterase (Electrophorus electricus) (UniProt O42275); experiment: as §1
Sequence of Acetylcholinesterase (Electrophorus electricus) (O42275 24-633 limits assumed): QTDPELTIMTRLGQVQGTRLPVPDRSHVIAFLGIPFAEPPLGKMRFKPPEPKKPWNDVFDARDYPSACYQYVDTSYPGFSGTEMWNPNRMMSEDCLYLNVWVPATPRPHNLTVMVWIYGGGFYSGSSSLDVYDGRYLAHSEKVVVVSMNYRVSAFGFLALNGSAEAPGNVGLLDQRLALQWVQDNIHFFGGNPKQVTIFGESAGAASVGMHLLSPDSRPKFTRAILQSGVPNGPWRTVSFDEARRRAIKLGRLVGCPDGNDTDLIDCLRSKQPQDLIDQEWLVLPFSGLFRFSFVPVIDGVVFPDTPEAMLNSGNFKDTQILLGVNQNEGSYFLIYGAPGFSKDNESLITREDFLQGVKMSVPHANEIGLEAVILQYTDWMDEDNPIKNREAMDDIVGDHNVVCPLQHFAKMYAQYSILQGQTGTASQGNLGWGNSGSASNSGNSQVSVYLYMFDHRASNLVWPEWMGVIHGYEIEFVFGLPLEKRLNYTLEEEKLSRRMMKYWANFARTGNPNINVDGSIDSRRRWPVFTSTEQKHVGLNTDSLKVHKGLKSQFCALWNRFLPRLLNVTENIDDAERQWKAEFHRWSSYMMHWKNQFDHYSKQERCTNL

[15] = molecular target: Intestinal-type alkaline phosphatase (Bos taurus, UniProt P19111); experiment: as §2
Sequence of Intestinal-type alkaline phosphatase (P19111 whole entry): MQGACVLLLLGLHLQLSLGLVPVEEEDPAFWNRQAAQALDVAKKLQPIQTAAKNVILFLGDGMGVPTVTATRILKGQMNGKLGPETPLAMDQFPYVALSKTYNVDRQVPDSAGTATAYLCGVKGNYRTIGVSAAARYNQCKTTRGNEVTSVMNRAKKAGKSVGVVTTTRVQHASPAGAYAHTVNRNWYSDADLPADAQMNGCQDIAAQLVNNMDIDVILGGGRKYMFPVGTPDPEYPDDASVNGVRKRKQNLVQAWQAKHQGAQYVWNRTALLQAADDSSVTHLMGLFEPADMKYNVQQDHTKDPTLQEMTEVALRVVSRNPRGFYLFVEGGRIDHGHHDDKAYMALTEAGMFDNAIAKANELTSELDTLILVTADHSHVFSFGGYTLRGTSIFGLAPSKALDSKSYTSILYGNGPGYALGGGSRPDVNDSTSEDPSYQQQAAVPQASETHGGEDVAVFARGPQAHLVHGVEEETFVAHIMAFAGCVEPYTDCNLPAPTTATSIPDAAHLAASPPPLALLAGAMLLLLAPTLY

| SMILES | IC50 (Acetylcholinesterase) [µM] | IC50 (Cholinesterase) [µM] | inhibition [1] [%] | inhibition of growth at 100 µM [2] [%] | inhibition of growth at 10 µM [3] [%] | inhibition of growth at 1 µM [4] [%] | inhibition of growth at 0.1 µM [5] [%] | inhibition of growth at 100 µM (NCI-H157 [6]) [%] | inhibition of growth at 10 µM (NCI-H157 [7]) [%] | inhibition of growth at 1 µM (NCI-H157 [8]) [%] | inhibition of growth at 0.1 µM (NCI-H157 [9]) [%] | inhibition at 100 µM (Leishmania major [10]) [%] | inhibition at 10 µM (Leishmania major [11]) [%] | inhibition at 1 µM (Leishmania major [12]) [%] | inhibition at 0.1 µM (Leishmania major [13]) [%] | inhibition [14] [%] | IC50 [15] [µM] | inhibition (Cholinesterase) [%] |
| --- | --- | --- | --- | --- | --- | --- | --- | --- | --- | --- | --- | --- | --- | --- | --- | --- | --- | --- |
| Oc1ccccc1OCc1nn2c(-c3ccncc3)nnc2s1 | 54 | 18 | 46 | 53.8 | 49.9 | 46.3 | 43.8 | 41.8 | 37.3 | 35.9 | 31.8 | 37.2 | 34.6 | 31.2 | 27.8 |  |  |  |
| Clc1ccc(C2=Nn3c(nnc3-c3ccncc3)SC2)cc1Cl |  | 12.2 |  | 63.5 | 59.4 | 56.5 | 52.8 | 72.1 | 67.4 | 63.5 | 59.4 | 59.8 | 56.4 | 52.3 | 49.3 | 46 | 1.32 |  |
| Cc1occc1-c1nn2c(-c3ccncc3)nnc2s1 | 51.2 |  | 29.9 | 64.7 | 61.6 | 57 | 54.6 | 58.4 | 55.1 | 51.9 | 47.1 | 34.9 | 30.8 | 27.3 | 25.1 |  |  | 41.2 |
| Clc1cccc(C2=Nn3c(nnc3-c3ccncc3)SC2)c1 | 22.7 | 39.4 | 48 | 56.4 | 53.3 | 50.3 | 46.2 | 67.4 | 63.8 | 60.8 | 57.4 | 41.8 | 38.3 | 34.6 | 31.7 |  |  |  |
| Fc1cc(Cl)c(-c2nn3c(-c4ccncc4)nnc3s2)cc1F |  |  | 31.6 | 58.9 | 53.9 | 49.7 | 46.7 | 49.2 | 45.2 | 41.4 | 36.4 | 40.3 | 37.9 | 35.4 | 31.3 | 47.2 |  | 18.2 |
| Cc1ccc(C2=Nn3c(nnc3-c3ccncc3)SC2)cc1 |  | 26.1 | 35.7 | 72.6 | 68.7 | 62 | 53.1 | 63.8 | 57.3 | 53.2 | 50.3 | 43.9 | 39.8 | 37.7 | 34.5 | 46.1 |  |  |
| c1cc(-c2nnc3sc(-c4ccoc4)nn23)ccn1 |  | 36.2 |  | 31.2 | 28.7 | 23.3 | 20.3 | 64.3 | 61.6 | 57.7 | 54.8 | 54.6 | 51.5 | 48.5 | 45.2 | 34.6 | 7.71 |  |
| COc1cccc(C2=Nn3c(nnc3-c3ccncc3)SC2)c1 | 23.8 |  | 38.5 | 73.3 | 69.9 | 66.7 | 52.4 | 54.4 | 51.1 | 47.5 | 43.1 | 38.6 | 35.2 | 32.3 | 29.3 |  |  | 28.9 |
